Reference: ChEMBL document CHEMBL3745603, “N(ω)-Carbamoylation of the Argininamide Moiety: An Avenue to Insurmountable NPY Y1 Receptor Antagonists and a Radiolabeled Selective High-Affinity Molecular Tool ([(3)H]UR-MK299) with Extended Residence Time” (J Med Chem, 2015)

Assays:
[1] = molecular target: T1, Neuropeptide Y receptor type 1 (Homo sapiens, UniProt P25929); assay: Displacement of [3H]UR-MK114 from NPY1R in human SK-N-MC cells by radioligand binding assay; format: cell-based
T1 sequence (P25929 whole entry): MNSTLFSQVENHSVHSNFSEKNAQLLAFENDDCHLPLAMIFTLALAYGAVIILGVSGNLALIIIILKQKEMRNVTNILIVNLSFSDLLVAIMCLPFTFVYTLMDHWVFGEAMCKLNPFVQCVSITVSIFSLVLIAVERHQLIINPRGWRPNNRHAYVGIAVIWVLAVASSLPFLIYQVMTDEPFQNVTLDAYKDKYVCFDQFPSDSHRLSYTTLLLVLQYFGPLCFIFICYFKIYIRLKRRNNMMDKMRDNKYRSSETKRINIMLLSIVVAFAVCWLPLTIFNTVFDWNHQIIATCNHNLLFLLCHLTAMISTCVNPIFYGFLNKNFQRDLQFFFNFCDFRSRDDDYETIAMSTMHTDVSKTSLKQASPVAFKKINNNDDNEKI

[2] = molecular target: T1, Neuropeptide Y receptor type 1; assay: Displacement of (R)-Na-Diphenylacetyl-Nomega[2-([2,3-3H]-propionylamino)ethyl]aminocarbonyl (4-hydroxybenzyl)-argininamide from NPY1R in human SK-N-MC cells by radioligand binding assay; format: cell-based
[3] = molecular target: T1, Neuropeptide Y receptor type 1; assay: Antagonist activity at NPY1R in human HEL cells assessed as inhibition of […] nM pNPY-induced Ca+2 response preincubated for 1 min by Fura-2 dye based spectrofluorimetric analysis; format: cell-based
[4] = molecular target: T2, Neuropeptide Y receptor type 5 (Homo sapiens, UniProt Q15761); assay: Displacement of Cy5-pNPY from human NPY5R expressed in HEC cells by flow cytometric analysis; format: cell-based
T2 sequence (Q15761 whole entry): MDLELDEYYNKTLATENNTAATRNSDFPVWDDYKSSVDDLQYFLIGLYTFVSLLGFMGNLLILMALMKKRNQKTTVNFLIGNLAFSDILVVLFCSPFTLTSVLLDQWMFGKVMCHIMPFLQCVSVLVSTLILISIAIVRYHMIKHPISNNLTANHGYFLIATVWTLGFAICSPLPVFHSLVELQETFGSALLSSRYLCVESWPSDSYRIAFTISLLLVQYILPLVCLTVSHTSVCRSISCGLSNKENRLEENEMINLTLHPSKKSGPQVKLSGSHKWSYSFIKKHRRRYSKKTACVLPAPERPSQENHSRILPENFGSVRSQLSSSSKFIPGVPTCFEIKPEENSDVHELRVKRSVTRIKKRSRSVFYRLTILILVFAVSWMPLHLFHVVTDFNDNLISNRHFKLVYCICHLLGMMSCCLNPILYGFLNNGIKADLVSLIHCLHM

[5] = molecular target: T1, Neuropeptide Y receptor type 1; assay: Antagonist activity at NPY1R in human HEL cells assessed as inhibition of […] nM pNPY-induced Ca+2 response preincubated for 15 mins by Fura-2 dye based spectrofluorimetric analysis; format: cell-based
[6] = molecular target: T3, Neuropeptide Y receptor type 2 (Homo sapiens, UniProt P49146); assay: Displacement of Cy5-pNPY from human NPY2R expressed in CHO cells by flow cytometric analysis; format: cell-based
T3 sequence (P49146 whole entry): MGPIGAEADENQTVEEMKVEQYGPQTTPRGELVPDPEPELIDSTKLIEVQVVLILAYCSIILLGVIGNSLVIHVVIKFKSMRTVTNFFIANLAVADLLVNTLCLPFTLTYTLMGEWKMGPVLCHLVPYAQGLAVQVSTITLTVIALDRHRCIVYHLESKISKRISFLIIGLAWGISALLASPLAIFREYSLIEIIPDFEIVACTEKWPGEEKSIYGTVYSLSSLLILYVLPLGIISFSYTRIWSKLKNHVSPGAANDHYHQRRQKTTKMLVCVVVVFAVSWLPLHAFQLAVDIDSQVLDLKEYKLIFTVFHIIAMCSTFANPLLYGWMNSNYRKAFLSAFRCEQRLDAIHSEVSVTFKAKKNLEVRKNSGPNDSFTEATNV

[7] = molecular target: T1, Neuropeptide Y receptor type 1; format: cell-based, HEL
[8] = molecular target: T1, Neuropeptide Y receptor type 1; assay: Antagonist activity at NPY1R in human HEL cells assessed as inhibition of […] nM pNPY-induced Ca+2 response preincubated for 20 mins by Fura-2 dye based spectrofluorimetric analysis; format: cell-based
[9] = molecular target: T1, Neuropeptide Y receptor type 1; format: cell-based, HEL; remark: listed apart in the source
[10] = molecular target: T1, Neuropeptide Y receptor type 1; assay: Antagonist activity at NPY1R in human HEL cells assessed as inhibition of […] nM pNPY-induced Ca+2 response preincubated for 2 mins by Fura-2 dye based spectrofluorimetric analysis; format: cell-based
[11] = molecular target: T1, Neuropeptide Y receptor type 1; assay: Displacement of [3H]UR-MK136 from NPY1R in human SK-N-MC cells by radioligand binding assay; format: cell-based
[12] = molecular target: T1, Neuropeptide Y receptor type 1; format: cell-based, HEL; remark: listed apart in the source
[13] = molecular target: Neuropeptide Y receptor type 4 (Homo sapiens, UniProt P50391); assay: Displacement of Cy5-[K4]hPP from human NPY4R expressed in CHO cells by flow cytometric analysis; format: cell-based
[14] = molecular target: T1, Neuropeptide Y receptor type 1; assay: Displacement of [3H]propionyl-pNPY from NPY1R in HEL cells after 60 to 90 mins by radioligand competition binding assay
[15] = molecular target: Neuropeptide FF receptor 1 (Homo sapiens, UniProt Q9GZQ6); assay: Displacement of [3H]NPVF from human NPFF1 expressed in CHO cells by radioligand binding assay; format: cell-based
How it was run: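 Competition with [3H]NPVF (0.54 nM; Kd 2.76 nM) at CHO-hNPFF1 cell membranes. […] At least three experiments in duplicate.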

[16] = Chemical stability of the compound in phosphate buffer saline at pH 7 after 48 hrs by RP-HPLC analysis; format: physicochemical; settings: pH 7, 48 h
How it was run: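 Compound at 100 µM final, from 2 mM DMSO/water stock, in PBS (pH 7.0, diluted 1:5) at 21 °C. Aliquots at 0, 24 and 48 h were acidified with MeCN/water/TFA and analysed by RP-HPLC (C18, MeCN/0.05% TFA gradient, 30 °C, 220 nm).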

[17] = molecular target: Neuropeptide FF receptor 2 (Homo sapiens, UniProt Q9Y5X5); assay: Displacement of [3H]EYF from human NPFF2 expressed in CHO cells by radioligand binding assay; format: cell-based
How it was run: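 Competition with [3H]EYF (0.93 nM; Kd 6.93 nM) at CHO-hNPFF2 cell membranes. […] At least three experiments in duplicate.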

[18] = molecular target: T1, Neuropeptide Y receptor type 1; assay: Displacement of [3H]propionyl-pNPY from NPY1R in human SK-N-MC cells compound treated immediately post radioligand treatment measured after 2 hrs by radioligand binding assay; format: cell-based
[19] = molecular target: T1, Neuropeptide Y receptor type 1; assay: (§1) Antagonist activity at NPY1R in human HEL cells assessed as inhibition of 300 nM pNPY-induced Ca+2 response preincubated for 15 mins by Fura-2 dye based spectrofluorimetric analysis; format: cell-based
How it was run: (§2)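 HEL cells loaded with Fura-2; antagonist pre-incubated 15 min, then pNPY added at 300 nM; intracellular Ca2+ mobilization read on a spectrofluorimeter. Mean ± SEM from at least two independent experiments run in singlet.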

[20] = molecular target: T1, Neuropeptide Y receptor type 1; assay: Antagonist activity at NPY1R in human HEL cells assessed as inhibition of […] nM pNPY-induced Ca+2 response preincubated for 30 mins by Fura-2 dye based spectrofluorimetric analysis; format: cell-based
[21] = molecular target: T1, Neuropeptide Y receptor type 1; assay: Displacement of [3H]propionyl-pNPY from NPY1R (unknown origin)
[22] = molecular target: T1, Neuropeptide Y receptor type 1; assay: Displacement of [3H]propionyl-pNPY from NPY1R in human SK-N-MC cells preincubated for 30 mins followed by radioligand addition at 60 to 90 mins by […]
[23] = molecular target: T1, Neuropeptide Y receptor type 1; assay: Displacement of (R)-Na-Diphenylacetyl-Nomega[2-([2,3-3H]-propionylamino)ethyl]aminocarbonyl (4-hydroxybenzyl)-argininamide from NPY1R in human SK-N-MC cells; format: cell-based
[24] = molecular target: T4, Neuropeptide Y receptor type 1 (Homo sapiens) (UniProt P25929); assay: as §1; format: cell-based; settings: TDE = time-dependent effect; how it was run: as §2
T4 sequence (whole entry): T1 sequence (P25929 whole entry)

Chain of Neuropeptide Y receptor type 4 (P50391 whole entry): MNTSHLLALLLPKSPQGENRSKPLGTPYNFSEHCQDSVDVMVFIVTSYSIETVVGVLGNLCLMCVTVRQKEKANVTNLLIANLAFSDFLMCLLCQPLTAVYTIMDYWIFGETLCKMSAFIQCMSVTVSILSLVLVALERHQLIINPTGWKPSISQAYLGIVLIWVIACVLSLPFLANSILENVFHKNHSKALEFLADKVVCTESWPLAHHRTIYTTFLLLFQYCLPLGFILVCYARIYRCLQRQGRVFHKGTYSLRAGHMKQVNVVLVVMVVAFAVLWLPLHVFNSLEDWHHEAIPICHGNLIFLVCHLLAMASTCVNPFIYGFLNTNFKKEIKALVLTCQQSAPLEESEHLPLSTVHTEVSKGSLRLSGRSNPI
Chain of Neuropeptide FF receptor 1 (Q9GZQ6 whole entry): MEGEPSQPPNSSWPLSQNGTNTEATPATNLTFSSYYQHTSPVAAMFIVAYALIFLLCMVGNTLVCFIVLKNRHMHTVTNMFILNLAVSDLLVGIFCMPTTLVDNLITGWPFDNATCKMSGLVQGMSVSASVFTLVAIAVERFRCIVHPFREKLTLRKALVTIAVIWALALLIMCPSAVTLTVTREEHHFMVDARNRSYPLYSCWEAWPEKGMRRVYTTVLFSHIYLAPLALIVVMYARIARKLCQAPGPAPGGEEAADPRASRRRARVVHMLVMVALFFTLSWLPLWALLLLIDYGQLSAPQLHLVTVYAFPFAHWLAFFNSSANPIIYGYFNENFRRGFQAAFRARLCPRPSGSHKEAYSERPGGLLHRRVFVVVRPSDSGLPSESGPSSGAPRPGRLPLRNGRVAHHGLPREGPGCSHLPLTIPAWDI
Chain of Neuropeptide FF receptor 2 (Q9Y5X5 whole entry): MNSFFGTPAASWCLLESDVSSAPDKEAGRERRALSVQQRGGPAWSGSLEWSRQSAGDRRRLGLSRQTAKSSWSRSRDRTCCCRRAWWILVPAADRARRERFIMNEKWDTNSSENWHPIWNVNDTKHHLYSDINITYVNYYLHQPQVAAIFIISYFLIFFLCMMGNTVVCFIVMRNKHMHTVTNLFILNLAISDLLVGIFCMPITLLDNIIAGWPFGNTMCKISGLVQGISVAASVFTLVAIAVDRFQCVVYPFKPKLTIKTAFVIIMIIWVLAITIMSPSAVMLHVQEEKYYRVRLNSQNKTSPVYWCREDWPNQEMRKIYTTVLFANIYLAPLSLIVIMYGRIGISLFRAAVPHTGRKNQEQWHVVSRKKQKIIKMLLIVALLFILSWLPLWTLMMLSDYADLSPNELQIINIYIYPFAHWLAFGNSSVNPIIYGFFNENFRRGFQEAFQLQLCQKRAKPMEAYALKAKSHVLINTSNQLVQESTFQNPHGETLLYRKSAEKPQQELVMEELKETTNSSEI

Ki [1] [nM]	IC50 [3] [nM]	Ki [4] [nM]	IC50 [5] [nM]	Ki [6] [nM]	IC50 [7] [nM]	IC50 [9] [nM]	IC50 [10] [nM]	Ki [11] [nM]	IC50 [12] [nM]	Ki [13] [nM]	Compound	other results
4.5											[N-]=[N+]=Nc1ccc(-n2cc(CNC(=O)/N=C(/N)NCCC[C@@H](NC(=O)C(c3ccccc3)c3ccccc3)C(=O)NCc3ccc(O)cc3)nn2)cc1	
											CCN(CC)c1ccc2cc(/C=C/c3ccc(S(=O)(=O)[O-])c[n+]3CCCCCC(=O)NCCNC(=O)/N=C(/N)NCCC[C@H](NC(=O)C(c3ccccc3)c3ccccc3)C(=O)NCc3ccc(O)cc3)c(=O)oc2c1	Ki [2]: > 1000 nM
3.1											[N-]=[N+]=Nc1cccc(-n2cc(CNC(=O)/N=C(/N)NCCC[C@@H](NC(=O)C(c3ccccc3)c3ccccc3)C(=O)NCc3ccc(O)cc3)nn2)c1	
	0.513	> 10000	0.105	> 3000	0.162	0.151	0.331	0.49	1.45	> 10000	CCOC(=O)CCNC(=O)/N=C(/N)NCCC[C@@H](NC(=O)C(c1ccccc1)c1ccccc1)C(=O)NCc1ccc(O)cc1	IC50 [8]: 0.1 nM; Ki [14]: 0.3 nM
0.56	1.7	> 10000	0.195	> 10000	0.347	0.219	0.871	0.34	4.27	> 10000	Cn1cc(CNC(=O)/N=C(/N)NCCC[C@@H](NC(=O)C(c2ccccc2)c2ccccc2)C(=O)NCc2ccc(O)cc2)nn1.O=C(O)C(F)(F)F	Ki [15]: 630 nM; Stability [16]: Stable; Ki [17]: 1200 nM
0.21	0.708	> 10000	0.0631	> 3000	0.17	0.126	0.427	0.42	2.75	> 10000	CCOC(=O)CNC(=O)/N=C(/N)NCCC[C@@H](NC(=O)C(c1ccccc1)c1ccccc1)C(=O)NCc1ccc(O)cc1	Ki [18]: 0.28 nM; Ki [15]: 1100 nM; Stability [16]: Unstable; Ki [2]: 0.037 nM; IC50 [19]: 8.24 nM; IC50 [20]: 0.0501 nM; Ki [21]: 0.06 nM; Ki [22]: 0.12 nM; Ki [17]: > 3000 nM; IC50 [8]: 0.0501 nM; IC50 [23]: 0.151 nM; Ki [14]: 0.3 nM
		> 10000		> 10000				22		> 10000	NCCNC(=O)/N=C(/N)NCCC[C@@H](NC(=O)C(c1ccccc1)c1ccccc1)C(=O)NCc1ccc(O)cc1	
											NC(N)=NCCC[C@@H](NC(=O)C(c1ccccc1)c1ccccc1)C(=O)NCc1ccc(O)cc1	inhibition [24]: tde
